Assay [1] has as its target Melanocyte-stimulating hormone receptor (Homo sapiens, UniProt Q01726). In words: Activity at human MC1R by cAMP accumulation in SaoS2 cells. Type of assay: functional, cell-based, SAOS-2. In general terms: Changes in cAMP serve as a functional read-out for many G protein-coupled receptors.
Assay [2] addresses T1, Melanocortin receptor 4 (Homo sapiens, UniProt P32245). In words: Activity at human MC4R by cAMP accumulation in SaoS2 cells. The class given is functional, cell-based, SAOS-2.
The target in assay [3] is T1, Melanocortin receptor 4. In words: Displacement of [125I]NDP-alpha-MSH from human cloned MC4R expressed in HEK293 cells. Type of assay: cell-based. The essentials:
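Binding affinity was measured by displacement of radiolabelled [125I]NDP-alpha-MSH ([Nle4, D-Phe7]-alpha-MSH) from recombinant human MC4R expressed in HEK-293 cells.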
(Displacement assays read how much labelled ligand stays bound in the presence of the test substance.)

In assay [4] the target is Melanocortin receptor (M1 and M4) (Homo sapiens, UniProt P32245+Q01726). In words: Selectivity for human MC4R over MC1R. The class given is functional.

T1 sequence (P32245 whole entry): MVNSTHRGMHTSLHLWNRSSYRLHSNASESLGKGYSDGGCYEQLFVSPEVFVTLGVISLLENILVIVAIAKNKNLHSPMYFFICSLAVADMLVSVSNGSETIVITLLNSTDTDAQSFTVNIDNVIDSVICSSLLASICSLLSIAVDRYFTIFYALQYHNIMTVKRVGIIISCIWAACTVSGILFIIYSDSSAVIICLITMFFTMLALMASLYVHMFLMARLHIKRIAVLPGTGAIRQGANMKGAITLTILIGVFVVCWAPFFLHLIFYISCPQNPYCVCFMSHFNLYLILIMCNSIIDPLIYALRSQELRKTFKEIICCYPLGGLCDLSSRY
Melanocyte-stimulating hormone receptor, sequence (Q01726 whole entry): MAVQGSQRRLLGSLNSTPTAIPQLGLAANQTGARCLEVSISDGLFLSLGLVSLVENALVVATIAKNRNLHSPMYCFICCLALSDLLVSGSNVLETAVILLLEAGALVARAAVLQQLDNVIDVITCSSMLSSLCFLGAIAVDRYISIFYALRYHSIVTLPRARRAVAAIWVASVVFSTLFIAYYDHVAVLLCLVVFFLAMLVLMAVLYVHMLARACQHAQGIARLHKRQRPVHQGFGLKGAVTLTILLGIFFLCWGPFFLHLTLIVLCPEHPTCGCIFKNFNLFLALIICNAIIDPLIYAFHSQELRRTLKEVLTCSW

The EC50 is the concentration giving half of the maximal effect. Read a low EC50 as an effect from little substance. One may read the Ki as a dissociation constant, usually derived from enzyme kinetics or from competition with a known ligand. With `N=C(N)NCCC[C@@H]1NC(=O)[C@@H](Cc2ccccc2)NC(=O)[C@H](Cc2c[nH]cn2)NC(=O)CCCCCNC(=O)[C@H](Cc2c[nH]c3ccccc23)NC1=O`, the EC50 was 1.3 µM in assay [1] and 3.12 µM at Melanocortin receptor 4 [2]. The same compound registered a Ki at Melanocortin receptor 4 [3] of 0.67 µM. Moreover, the EC50 ratio (MC1R/MC4R) in assay [4] amounted to 0.42.

With `N=C(N)NCCC[C@@H]1NC(=O)[C@@H](Cc2ccccc2)NC(=O)[C@H](Cc2c[nH]cn2)NC(=O)CCCCCCNC(=O)[C@H](Cc2c[nH]c3ccccc23)NC1=O`, the EC50 in assay [1] worked out at 0.067 µM; on Melanocortin receptor 4 [2], 0.0154 µM. The same compound came in with a Ki on Melanocortin receptor 4 [3] of 0.244 µM. Moreover, in assay [4], the EC50 ratio (MC1R/MC4R) was 4.3.

As for `N=C(N)NCCC[C@@H]1NC(=O)[C@H](Cc2ccccc2)NC(=O)[C@H](Cc2cnc[nH]2)NC(=O)CCCCCCCNC(=O)[C@H](Cc2c[nH]c3ccccc23)NC1=O`, the EC50 in assay [1] was determined as 5.1 µM; at Melanocortin receptor 4 [2], 9.59 µM. On Melanocortin receptor 4 [3], this compound gave a Ki of 4.42 µM. Further, the EC50 ratio (MC1R/MC4R) in assay [4] was 0.53.

With `NC(N)=NCCC[C@@H]1NC(=O)[C@@H](Cc2ccccc2)NC(=O)[C@H](Cc2cnc[nH]2)NC(=O)CCCNC(=O)[C@H](Cc2c[nH]c3ccccc23)NC1=O`, the figures for the EC50 (in assay [1]; at Melanocortin receptor 4 [2]) were 0.27 µM and 1.58 µM, respectively. Also, the affinity on Melanocortin receptor 4 [3] corresponds to a Ki of 5.78 µM. Moreover, in assay [4], the EC50 ratio (MC1R/MC4R) amounted to 0.17.

`N=C(N)NCCC[C@@H]1NC(=O)[C@@H](Cc2ccccc2)NC(=O)[C@H](Cc2c[nH]cn2)NC(=O)CCCCNC(=O)[C@H](Cc2c[nH]c3ccccc23)NC1=O`: the EC50 turned out to be 3.3 µM in assay [1] and 10.1 µM on Melanocortin receptor 4 [2]. In addition, the EC50 ratio (MC1R/MC4R) in assay [4] was found to be 0.33.

Take `NC(N)=NCCC[C@@H]1NC(=O)[C@@H](Cc2ccccc2)NC(=O)[C@H](Cc2cnc[nH]2)NC(=O)CCCCCCCNC(=O)[C@H](Cc2c[nH]c3ccccc23)NC1=O`: the EC50 in assay [1] is 0.0774 µM; at Melanocortin receptor 4 [2] it was 0.0164 µM. At Melanocortin receptor 4 [3], this compound gave a Ki of 0.319 µM. The EC50 ratio (MC1R/MC4R) in assay [4] is 4.7.

These data come from ChEMBL document CHEMBL1137420, “Design of cyclic peptides with agonist activity at melanocortin receptor-4” (Bioorg Med Chem Lett, 2006).
